CYP2C19 act – human CYP2C19 activators, primary screen, biochemical, luminescence | AID 1025, 2008 | Cytochrome P450 2C19 (Homo sapiens), P33261 | activation factor at 5 µM | 96,000 tested, under 10 active | recombinant CYP2C19, luciferin-H EGE luminescence; stronger effect = higher value; 0 = fully inhibited enzyme, 1 = untreated enzyme;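 active = activation factor of at least 2 at 5 µM in the primary screen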;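 note: 0 = wells with 2.5 mM tranylcypromine and 1 = vehicle-only wells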
CYP2C9 inhib – blockers of cytochrome P450 2C9 activity – biochemical, luminescence, ADME assay, primary screen; P11712; CYP2C9 Supersomes, luciferin-H conversion; inhibition, % at 5 µM; 20% of 96,000 active; AID 777, 2007;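 active = blocking of liver enzyme CYP2C9 beyond about 50% at 5 µM, limit read from the data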
CYP2C19 inh – blockers of cytochrome P450 2C19 activity – biochemical, luminescence, ADME assay, primary screen; P33261; CYP2C19 Supersomes, luciferin-H EGE luminescence, 30 min; inhibition, % at 5 µM; 21% of 96,000 active; AID 778, 2007;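 active = CYP2C19 inhibition above a set limit at 5 µM in the primary screen, cut at about 50% in these data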;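 note: plate controls were negative control wells for no effect and 2.5 mM tranylcypromine positive control for full effect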
Rev-RRE block – HIV-1 Rev-RRE binding inhibitors, primary screen, biochemical, FRET, protein-RNA interaction; P05866; Rev peptide-RRE RNA binding; inhibition, % at 8 µM; 0.79% of 97,000 active; AID 704, 2007;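 active = inhibition above the screen-wide mean plus 3 SD, cut at about 35% in these data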;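 note: 0% = median DMSO wells and 100% = median Neomycin B control wells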
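Probe or stimulus: fluorescein-Rev peptide as binding partner; assay system: Cy5-tagged RRE RNA duplex with fluorescein-tagged Rev peptide; timing: 5 min compound–RNA preincubation, then 15 min with peptide, 25 °C; medium: HEPES pH 7.5 buffer with KCl, MgCl2, NaCl and EDTA; signal: fluorescein-to-Cy5 FRET, 480 nm excitation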
CYP2C9 act – human CYP2C9 activators, primary screen, biochemical, luminescence | Cytochrome P450 2C9 (Homo sapiens), P11712 | recombinant CYP2C9, luciferin-H conversion; stronger effect = higher value; factor 1 = untreated enzyme, 0 = blocked | activation factor at 5 µM | 1.4% of 96,000 active;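 active = activation factor of 2 or more for CYP2C9 at a 5 µM dose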;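 note: 0 = sulfaphenazole-blocked wells and 1 = vehicle-only wells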
Cav3 T inh – Cav3.2 calcium influx blockers – cell-based, Fluo-4 calcium fluorescence, FDSS, MLSMR library, primary screen; Voltage-dependent T-type calcium channel subunit alpha-1H (Homo sapiens), O95180; Cav3.2-expressing cells; stronger effect = lower value; B-score at 10 µM; 4% of 100,000 active; AID 449739, 2010;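 active = single-dose well whose peak fluorescence ratio is a statistical outlier from its plate by either plate-standardised score or position-corrected B-score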
Starred values were filed as active, the others as inactive; nt = no result given. Only some compounds are listed: those with a hit (about 27% of all), similar ones and a draw of the others.

SMILES	CYP2C19 act	CYP2C9 inhib	CYP2C19 inh	Rev-RRE block	CYP2C9 act	Cav3 T inh
O=C(NCc1ccc2c(c1)OCO2)C1CCC(CNS(=O)(=O)c2ccc(Cl)cc2)CC1 (configuration not stated)	1	-5	-3	1	1	-1.8
Cc1c(C(=O)NNc2cc(=O)n(C)c(=O)n2C)cccc1[N+](=O)[O-]	nt	nt	nt	nt	nt	0.57
O=C(OCC#CCSc1nc2ccccc2o1)c1ccco1	0.3	57*	74*	2	0.4	-0.7
O=C(CSc1nnc(Cn2c(=O)sc3ccccc32)n1-c1ccccc1)NCc1ccco1	nt	nt	nt	nt	nt	0.95
CCOCCCNC(=O)C(c1ccc(Cl)cc1)N1CCC2(CC1)OCCO2 (configuration not stated)	0.4	-9	59*	-2	1.1	1.7
O=C1C2C3CCCC3=C3CCCC3C2C(=O)N1c1ccc(F)cc1 (configuration not stated)	1	6	2	3	0.9	-0.084
Clc1ccc(OCc2nnc(SCc3nc4ccccc4[nH]3)n2Cc2ccco2)cc1	0.9	62*	12	7	0.4	-8.5*
Cc1ccc(NC(=O)CN(C)S(=O)(=O)c2cccs2)cc1F	0.3	32	69*	-1	0.7	0.55
CCN(CC)c1ccc(Nc2nc(N3CCOCC3)c3ccccc3n2)cc1	0.5	55*	54*	-2	0.4	-2.6
COC(=O)C(Cc1cnc(Cl)s1)(C(=O)OC)c1ccccc1[N+](=O)[O-]	0.1	65*	94*	6	0.3	-0.89
O=C(NCc1cccs1)C1CC(=O)N(c2ccccc2)C1 (configuration not stated)	0.8	-14	22	8	1.1	-0.8
CCOCCSC1=C(C#N)C(c2cccs2)C(C(C)=O)=C(C)N1 (configuration not stated)	0.1	83*	90*	6	0.2	-0.19
NS(=O)(=O)c1ccc(CCNC(=O)C2CCCCN2S(=O)(=O)c2ccccc2)cc1 (configuration not stated)	0.9	66*	13	1	0.3	0.051
COc1ccc(NC2CC(=O)N(CCc3ccccc3)C2=O)cc1 (configuration not stated)	nt	nt	nt	-2	nt	0.92
CCOC(=O)c1cnn(-c2nc(-c3ccccc3)cs2)c1C(F)(F)F	0.6	88*	43	24	0.1	-0.071
CC(C)=CC(=O)Nc1ccc2c(c1)OCO2	0.7	21	26	8	0.8	0.73
c1ccc(-n2nnnc2-c2cnc(-c3ccncc3)nc2-c2cccs2)cc1	nt	nt	nt	3	nt	-3.3
C#CCOCCOCCOCCNc1nc(N2CCN(C(=O)[C@H](Cc3cc4ccccc4[nH]3)n3cc([C@@H](N)CC(C)C)nn3)CC2)nc(N2CCN(C(=O)[C@H](Cc3cc4ccccc4[nH]3)n3cc([C@@H](N)CC(C)C)nn3)CC2)n1	nt	nt	nt	nt	nt	0.3
CN1CCC(OC(=O)C23CCC(C)(C(=O)O2)C3(C)C)CC1 (configuration not stated)	1.2	49	-20	-1	0.5	0.67
CC(=O)N1CCCc2cc(S(=O)(=O)N3CCc4ccccc4C3)ccc21	0.3	-4	74*	nt	1	0.59
O=C(Nc1nc2cc3c(cc2s1)OCO3)C1=COCCO1	nt	nt	nt	nt	nt	-1
O=C(O)c1ccc(COc2cccc(CO)c2)cc1	0.1	31	86*	4	0.7	0.18
CCOC(=O)N1CCN(C(=O)c2cn(CCOC)c(=O)c3c2c2ccccc2n3C)CC1	1.1	-2	-10	11	1	0.97
CC(C)C(=O)Nc1ccc(Nc2ccccc2)cc1	0.5	55*	55*	2	0.4	-0.05
COc1ccc(C(=O)N(C(C)C)C(C)C)c(OC)c1	1	10	4	-2	0.9	-0.014
O=c1cc(CSc2nnc(-c3ccco3)o2)c2ccccc2[nH]1	0.9	9	8	8	0.9	1.2
O=C(NCc1ccco1)Nc1ccc2snnc2c1	0.2	86*	83*	3	0.1	-1.1
Nc1cc(Cl)nc(N/N=C/c2ccccc2[N+](=O)[O-])n1	0.9	-6	10	0	1.1	-0.075
